Experiment [1] has as its target T1, D(1A) dopamine receptor (Rattus norvegicus, UniProt P18901). Nature of the experiment: Dopamine receptor D1 antagonistic activity as ability to block dopamine-stimulated adenylate cyclase in rat caudate. In kind it is functional.
The target in the next experiment is D(2) dopamine receptor (Rattus norvegicus, UniProt P61169). The experiment in a line: Affinity for Dopamine receptor D2 binding measured by sulpiride […] to rat striatal membrane. Also on record: species or system Striatum. The method in brief: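 Competition binding against [³H]sulpiride at D2 sites in rat striatal (caudate putamen) membranes. Ki values are means ± SEM of at least three determinations, each run in triplicate.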
Sequence of D(2) dopamine receptor (P61169 whole entry): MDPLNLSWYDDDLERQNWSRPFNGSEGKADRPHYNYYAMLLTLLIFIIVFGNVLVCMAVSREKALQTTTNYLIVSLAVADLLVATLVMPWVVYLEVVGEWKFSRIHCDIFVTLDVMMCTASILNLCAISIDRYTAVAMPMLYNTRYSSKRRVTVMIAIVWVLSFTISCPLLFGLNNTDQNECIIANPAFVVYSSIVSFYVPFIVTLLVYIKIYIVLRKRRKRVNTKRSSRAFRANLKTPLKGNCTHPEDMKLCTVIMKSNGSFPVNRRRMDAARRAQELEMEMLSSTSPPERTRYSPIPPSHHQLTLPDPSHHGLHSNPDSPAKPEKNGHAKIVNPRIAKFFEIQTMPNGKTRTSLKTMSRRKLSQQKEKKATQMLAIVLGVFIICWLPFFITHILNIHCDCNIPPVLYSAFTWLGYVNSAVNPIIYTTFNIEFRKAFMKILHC

In experiment [2] the target is T1, D(1A) dopamine receptor. The experiment in a line: Affinity for Dopamine receptor D1 binding measured by competition against [3H]-SCH- 23390 to rat striatal membrane. Set-up: species or system Striatum. The method in brief:
(§1)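 Competition binding against [³H]SCH 23390 at D1 sites in rat striatal (caudate putamen) membranes. Ki values are means ± SEM of at least three determinations, each run in triplicate.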

Experiment [3] concerns the target T1, D(1A) dopamine receptor. Nature of the experiment: Affinity for dopamine receptor D1 binding measured by competition against [3H]-SCH- 23390 to rat striatal membrane. Set-up: species or system Striatum. The method in brief:
as §1

Each structure is given as a SMILES string.

T1 sequence (P18901 whole entry): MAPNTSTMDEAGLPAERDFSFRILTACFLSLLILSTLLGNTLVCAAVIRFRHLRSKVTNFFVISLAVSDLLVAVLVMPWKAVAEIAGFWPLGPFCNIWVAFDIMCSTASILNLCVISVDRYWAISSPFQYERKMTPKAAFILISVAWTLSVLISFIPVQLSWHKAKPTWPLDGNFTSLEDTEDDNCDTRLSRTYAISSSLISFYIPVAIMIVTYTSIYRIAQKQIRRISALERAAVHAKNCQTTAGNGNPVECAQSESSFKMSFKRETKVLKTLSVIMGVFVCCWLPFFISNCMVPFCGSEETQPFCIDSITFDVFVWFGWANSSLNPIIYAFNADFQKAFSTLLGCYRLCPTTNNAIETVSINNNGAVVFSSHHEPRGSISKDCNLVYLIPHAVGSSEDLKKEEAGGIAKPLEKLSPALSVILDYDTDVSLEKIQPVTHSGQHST

With `CN(C)CCCCCCN1CCc2cc(Cl)c(O)cc2C(c2ccccc2)C1` (stereo unspecified), the results for the Ki at D(1A) dopamine receptor [1] and on D(2) dopamine receptor (read-out: Ki) were 21 nM and 4130 nM, respectively.

In the case of `COc1cc2c(cc1Br)CCN(C/C=C/c1ccc(N(C)C)cc1)CC2c1ccccc1` (stereo unspecified), the Ki on D(2) dopamine receptor (read-out: Ki) amounted to 2000 nM. In the case of `CN(C)c1ccc(/C=C/CN2CCc3cc(Cl)c(O)cc3C(c3ccccc3)C2)cc1` (stereo unspecified), the values for the Ki on D(1A) dopamine receptor [1] and on D(2) dopamine receptor (read-out: Ki) were 18.4 nM and 345 nM, respectively. Take `CN(C)CCCCN1CCc2cc(Cl)c(O)cc2C(c2ccccc2)C1` (stereo unspecified): the Ki at D(2) dopamine receptor (read-out: Ki) was found to be 3450 nM. As for `CN(C)c1ccc(CCN2CCc3cc(Cl)c(O)cc3C(c3ccccc3)C2)cc1` (stereo unspecified), the Ki at D(1A) dopamine receptor [2] came out at 88.4 nM. In the case of `CN(C)c1ccc(/C=C/CN2CCc3cc(Br)c(O)cc3C(c3ccccc3)C2)cc1` (stereo unspecified), the Ki stood at 120 nM on D(1A) dopamine receptor [3] and 858 nM at D(2) dopamine receptor (read-out: Ki).

Turning to `Oc1cc2c(cc1Br)CCN(C/C=C/c1ccccc1)CC2c1ccccc1` (stereo unspecified), the Ki at D(1A) dopamine receptor [3] was 209 nM; on D(2) dopamine receptor, “Insoluble”.

By Ki is commonly meant the equilibrium dissociation constant of an inhibitor or competing ligand from its target.

The values above are taken from ChEMBL document CHEMBL1129618, “(+/-)-3-[4'-(N,N-dimethylamino)cinnamyl]benzazepine analogs: novel dopamine D1 receptor antagonists” (J Med Chem, 1996).
